High-throughput results from PubChem.
M5 ag = human M5 muscarinic receptor agonists, primary screen, CHO-K1 cells, Fluo-8 calcium fluorescence; CHO-K1 hM5 cells; 0% DMSO wells, 100% maximal acetylcholine response; AID 624037, 2012; activation, % at 3 µM; Muscarinic acetylcholine receptor M5 (Homo sapiens), P08912; 360,000 tested, 0.19% active;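 active = activation above the run's mean over test compounds plus 3 SD, cut at about 23% in these data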;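 note: signal is peak over basal fluorescence ratio across the kinetic read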
Target sequence (P08912 whole entry, looked up): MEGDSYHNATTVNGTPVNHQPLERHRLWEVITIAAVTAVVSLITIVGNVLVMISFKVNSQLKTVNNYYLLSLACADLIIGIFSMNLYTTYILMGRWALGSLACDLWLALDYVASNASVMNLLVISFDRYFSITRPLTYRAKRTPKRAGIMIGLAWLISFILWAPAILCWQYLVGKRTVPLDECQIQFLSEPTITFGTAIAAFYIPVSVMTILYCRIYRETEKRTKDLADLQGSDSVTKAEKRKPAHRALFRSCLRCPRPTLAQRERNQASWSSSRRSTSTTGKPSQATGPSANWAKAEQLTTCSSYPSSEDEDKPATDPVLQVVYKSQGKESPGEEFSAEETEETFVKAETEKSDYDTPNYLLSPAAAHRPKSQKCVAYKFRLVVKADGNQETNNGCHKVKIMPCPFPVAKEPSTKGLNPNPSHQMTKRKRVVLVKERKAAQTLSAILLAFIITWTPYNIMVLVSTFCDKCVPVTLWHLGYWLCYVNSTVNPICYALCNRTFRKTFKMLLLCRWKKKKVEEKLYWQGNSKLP
CHRM5 antagonist = human M5 muscarinic receptor antagonists, primary screen, CHO cells, Fluo-8 calcium fluorescence; CHO-hM5 cells, ACh EC80; AID 624040, 2012; Muscarinic acetylcholine receptor M5 (Homo sapiens), P08912; inhibition, % at 3 µM; 360,000 tested, 0.59% active;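 active = inhibition above a per-plate cutoff, the mean of that plate's test compounds plus 3 SD, cut at about 27% in these data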;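 note: 0% = acetylcholine EC80 with DMSO and 100% = DMSO without agonist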
M5 PAM = human M5 muscarinic receptor positive allosteric modulators, primary screen, CHO-K1 cells, Fluo-8 calcium fluorescence; Muscarinic acetylcholine receptor M5 (Homo sapiens), P08912; CHO-K1 hM5, ACh EC20 PAM; 0% = ACh EC20, 100% = ACh EC100; activation, % at 3 µM; 360,000 tested, 0.3% active; AID 624038, 2012;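 active = activation above the run cutoff, the mean activation of all test compounds plus 3 SD, cut at about 18% in these data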
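System – CHO-K1 hM5 cells · Compound – 3 µM, single dose · Incubation – compound preincubation 140 s before EC20 acetylcholine addition · Technique – Fluo-8 calcium fluorescence · Measure – Max/basal fluorescence ratio as % of EC20–EC100 ACh window · Benchmarks – low control EC20 acetylcholine (0%), high control EC100 acetylcholine (100%) · Replication – singlicate, one well per test compound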
CHRM4 PAM = human M4 muscarinic receptor positive allosteric modulators, primary screen, CHO-K1 cells, Fluo-8 calcium fluorescence; CHO-K1 hM4/Gqi5, ACh EC20; 0% = ACh EC20, 100% = maximal ACh; activation, % at 3 µM; 360,000 tested, 0.4% active; AID 624126, 2012;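 active = activation above its plate's cutoff, the mean activation of sample wells plus 3 SD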
M4 ag = human M4 muscarinic receptor agonists, primary screen, CHO-K1 cells, Fluo-8 calcium fluorescence. Muscarinic acetylcholine receptor M4 (Homo sapiens), P08173. CHO-K1 hM4/Gqi5; vehicle 0%, full acetylcholine response 100%. activation, % at 3 µM. 360,000 tested, 0.14% active;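 active = activation above the run mean over all test wells plus 3 SD, cut at about 32% in these data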;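 note: peak over basal fluorescence ratio per well then scaled between controls; 0% = DMSO wells and 100% = acetylcholine at EC100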
CHRM4 antagonist = human M4 muscarinic receptor antagonists, primary screen, CHO cells, Fluo-8 calcium fluorescence; CHO-hM4 cells, ACh EC80; 360,000 tested, 0.73% active; Muscarinic acetylcholine receptor M4 (Homo sapiens), P08173; inhibition, % at 3 µM; AID 624125, 2012;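 active = inhibition above its plate's cutoff, the mean inhibition of sample wells plus 3 SD, cut at about 27% in these data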;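 note: 0% = acetylcholine EC80 with DMSO and 100% = DMSO without agonist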
Active calls of the source: *. Rows were chosen to be rich in hits. Some 1.9% of all compounds tested hit in one or more screens of this group.

SMILES	M5 ag	CHRM5 antagonist	M5 PAM	CHRM4 PAM	M4 ag	CHRM4 antagonist
C[C@H](NC(=O)c1ccco1)C(=O)NNC(=O)COc1cccc(C(F)(F)F)c1	3.8	-1.8	6.4	8.0	0.7	-12.8
COC(=O)[C@H](C)NC(=O)NCCC1=CCCCC1	-1.4	9.6	-4.2	-5.3	0.3	-3.6
COCCCNc1nc(N)c([N+](=O)[O-])c(Nc2cc(OC)ccc2OC)n1	36.2*	5.2	8.3	2.1	11.2	-16.9
COc1cc(/C=C(/C#N)c2ccc(F)cc2)ccc1Oc1ccc([N+](=O)[O-])cn1	-3.5	35.4*	-20.8	-12.4	7.7	15.2
CCN(CC)c1nc(NN)nc(Nc2ccc(C)c(Cl)c2)n1	-1.2	-4.1	4.3	-20.8	-0.1	-9.3
CC(C)(C)C(=O)Nc1ccc(Sc2ccc([N+](=O)[O-])cc2)cc1	1.7	42.7*	-18.1	-15.4	13.1	21.0
N#CC(C#N)=C(Nc1ccc(F)cc1)SCc1cccc(Br)c1	6.2	31.9*	-19.4	-15.1	10.4	19.0
CC(=O)Nc1ccc(S(=O)(=O)N[C@@H](C)C(=O)N2CCN(c3ccccn3)CC2)cc1	2.4	3.4	2.6	-0.9	1.8	4.7
O=C(NC(=S)Nc1ccc(F)c([N+](=O)[O-])c1)c1ccccc1F	-6.6	7.8	-7.8	-3.5	0.0	2.9
C=CC[C@@H](CC(=O)N(CCO)Cc1ccccc1)C(=O)NC[C@@H](OC(=O)[C@@H](CC=C)Cc1ccc(F)cc1)c1ccccc1	-0.6	16.2	-20.6	-9.4	14.2	22.3
NC1=NC[C@@H](CC2CCCCC2)N1CCc1cc(C(F)(F)F)cc(C(F)(F)F)c1	-3.2	45.1*	-19.6	-14.0	-0.7	23.9
O=C(Cc1ccc(-c2ccccc2)cc1)OCC(=O)N1CCCC1=O	0.4	7.3	-4.2	-5.3	3.2	-7.0
O=C(NCc1ccccc1)C(c1ccc(-c2ccccc2)cc1)N1CCN(C(=O)C2CCCO2)CC1 (stereo not drawn)	-1.2	10.9	1.1	-1.2	2.3	3.6
Cc1ccc(CNC(=O)CN(C)S(=O)(=O)c2ccc(F)cc2)cc1	1.2	-22.2	19.5*	-1.9	1.7	-22.4
CC(=O)Nc1ccc(C(=O)Nc2cc(C)on2)cc1	-2.0	-0.1	-1.9	-12.6	-0.6	28.0*
COc1ccc(N2CCN(C(=O)c3cccn4c(=O)c5ccccc5nc34)CC2)cc1	2.8	3.5	-3.5	3.8	1.4	-3.3
CCCCN(C)C(=O)c1cccc(OC2CCN(CC(C)(C)C)CC2)c1	-20.9	2.2	-5.0	-3.2	2.4	1.9
O=c1c2cnn(-c3ccc(F)cc3)c2ncn1Cc1cccnc1	2.2	-2.3	28.6*	4.2	4.0	-16.1
Cc1ccnn1-c1ccc(C(=O)N2CCCN(S(=O)(=O)c3ccc(F)cc3)CC2)cc1	5.4	-2.1	-8.3	-4.1	9.3	-1.3
CN1CCN(S(=O)(=O)c2ccc(NC(=O)Nc3cccc(Cl)c3)cc2)CC1	2.6	12.5	-3.2	-8.2	12.9	28.6*
CCCCCCCCCCCCN1[C@@H](CC(=O)OC)c2cc(F)ccc2S1(=O)=O	-1.2	6.9	-3.8	30.0*	2.0	-5.3
CCN1CCN(CC(=O)N2c3ccccc3CC2C)CC1 (stereo not drawn)	-2.4	-8.7	5.7	1.7	-0.1	3.1
Cc1ccc2nc(C)cc(C(=O)Nc3nccs3)c2c1	-0.6	6.1	-1.1	-7.0	1.9	-2.0
O=S(=O)(Nc1ccc(Cl)cc1)c1ccc(N2CCOCC2)c(NC(=S)NCCN2CCOCC2)c1	3.2	11.2	-0.1	-1.9	5.8	-0.9
COc1ccc2c(c1)OC[C@H]1[C@H]2N2C(=O)c3ccc(C)cc3NC(=O)[C@@]2(C)[C@H]1c1ccccc1	-2.2	4.5	-1.8	5.6	2.9	-6.7
SMILES	M5 ag	CHRM5 antagonist	M5 PAM	CHRM4 PAM	M4 ag	CHRM4 antagonist
CCSc1nsc(NC(=O)Nc2ccccc2F)n1	2.9	18.2	-23.3	-7.0	13.7	2.8
COc1ccc(N2CCN(Cc3nc(N)nc(Nc4ccccc4OC)n3)CC2)cc1	0.1	-1.7	-7.0	10.1	-0.6	26.7*
COc1cc(NC(=O)c2cc(Cl)nnc2Cl)cc(OC)c1OC	0.3	-0.2	0.1	-2.5	1.0	0.0
CC1=CC2=NC(=O)/C(=C/c3coc4ccc(Cl)cc4c3=O)C(=N)N2O1	83.1*	40.5*	-29.2	-13.8	44.9*	23.3
COc1ccc(-c2cn(-c3ccc(C)cc3)c(=O)n2CC(=O)Nc2cccc(F)c2)cc1	-7.7	-4.4	25.9*	-0.9	1.7	-20.3
CC(CCC(C)C(C)(C)C)[C@@H]1CC[C@H]2C3C[C@H](OS(O)(=S)=S)[C@H]4C[C@H](OS(O)(=S)=S)[C@@H](OS(O)(=S)=S)C[C@]4(C)[C@H]3CC[C@]12C (stereo partly drawn) (tested in a mixture with another compound)	20.7	12.5	-26.8	-6.3	80.7*	51.1*
CN1CCN(C2=Cc3ccccc3Sc3cc(F)ccc32)CC1	-13.1	27.7*	-42.9	-16.4	5.4	20.8
CC1CCCN(C(=O)COC(=O)c2cc(-c3cccs3)nn2-c2ccccc2)C1 (stereo not drawn)	-9.6	7.0	-24.4	-11.9	1.8	-12.9
CC(C)Oc1ccc(C(CC(=O)O)NC(=O)C(Sc2ccccc2)c2ccccc2)cc1 (stereo not drawn)	-3.2	16.1	-4.7	1.3	0.8	-6.1
CCC(C)(C)c1ccc(OCCCC[n+]2ccccc2)c(C(C)(C)CC)c1	-9.6	21.3	-19.8	-15.6	8.2	22.0
C=C1CC2C(CCC3(C)C2CCC3(O)C(C)=O)C2(C)CCC(=O)C=C12 (stereo not drawn)	-1.6	-6.0	3.4	-4.7	1.1	3.9
c1ccc2c(c1)nnn2CNc1nccs1	-0.7	-6.5	2.6	22.4*	1.3	-7.7
COc1nc(NCCO)nc(Nc2ccc([N+](=O)[O-])cc2)n1	1.5	8.6	-0.4	24.5*	1.9	-1.9
C[C@@H](CO)NC(=O)[C@H]1O[C@@H](n2cnc3c(N)ncnc32)[C@H](O)[C@@H]1O	3.7	2.1	3.3	0.6	0.3	0.0
NC(=O)C1CCN(c2cc(Cl)nc(N)n2)CC1	-5.5	-11.2	1.0	25.8*	1.9	-15.4
CN(C/C=C/c1ccccc1[N+](=O)[O-])Cc1ccccc1	-21.7	11.3	-17.8	-14.6	0.3	35.3*
COc1ccc(/C=C2/C(=O)ON=C2c2ccccc2)cc1OC	-0.3	-10.9	23.0*	7.8	0.7	-11.1
Cc1ccc(-c2nn3nnnc3c3ccccc23)cc1C	-2.5	7.4	10.1	38.6*	0.7	11.2
COc1cccc(Nc2nc(C(N)Cc3ccc(C(F)(F)F)cc3)cs2)n1 (stereo not drawn)	3.6	9.3	6.0	14.7	8.6	12.3
Cc1ccc(Nc2nc(N)nc(CSC(=S)N3CCOCC3)n2)cc1	0.0	-0.4	-0.3	-2.1	-0.1	-4.9
CC(C)c1ccc(N(C(=O)c2csnn2)C(C(=O)NC2CCCC2)c2cccnc2)cc1 (stereo not drawn)	-1.4	9.3	-0.8	1.6	1.7	-7.2
